Data reported in ChEMBL document CHEMBL3244078, “Synthesis and antihypertensive activity of novel 3-hydrazino-5-phenyl-1,2,4-triazines” (J Med Chem, 1979).
Calls of active or inactive are those of the source. The calls are words filed in the database; no cut-off is given here.

Legend:
[1] = test system: Rattus norvegicus; assay: Antihypertensive activity in spontaneously hypertensive rat assessed as drop in mean systolic blood pressure at 10 mg/kg, po followed by second dosing at 24 hrs measured after 48 hrs by tail cuff method relative to vehicle-treated control; assay type: functional, Artery
In short: (§1)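 Dose-response run of the primary SHR protocol: rats aged 12–16 weeks, systolic BP of 170 mmHg or greater, five per dose. Oral doses of 100, 30, 10 and 3 mg/kg in 0.25% methylcellulose, redosed immediately after the 24-h reading. Tail-cuff systolic BP read predose and at 4, 24, 28 and 48 h. Mean drop from predose; Student's t test, p < 0.05.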

[2] = test system: Rattus norvegicus; assay: Antihypertensive activity in spontaneously hypertensive rat assessed as mean heart rate at 3 mg/kg, po followed by second dosing at 24 hrs measured after 28 hrs by tail cuff method relative to vehicle-treated control; assay type: functional
In short: (§2)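 Heart rate by biotachometer in the SHR dose-response protocol: five rats per dose, oral doses of 100, 30, 10 and 3 mg/kg in 0.25% methylcellulose, second dose right after the 24-h reading. Mean heart rate recorded predose and at 4, 24, 28 and 48 h.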

[3] = test system: Rattus norvegicus; assay: Antihypertensive activity in spontaneously hypertensive rat assessed as mean heart rate at 100 mg/kg, po after 24 hrs by tail cuff method relative to vehicle-treated control; assay type: functional; in short: as §2
[4] = test system: Rattus norvegicus; assay: Antihypertensive activity in spontaneously hypertensive rat assessed as mean heart rate at 30 mg/kg, po followed by second dosing at 24 hrs measured after 48 hrs by tail cuff method relative to vehicle-treated control; assay type: functional; in short: as §2
[5] = test system: Rattus norvegicus; assay: Antihypertensive activity in spontaneously hypertensive rat assessed as drop in mean systolic blood pressure at 30 mg/kg, po after 24 hrs by tail cuff method relative to vehicle-treated control; assay type: functional, Artery; in short: as §1
[6] = test system: Rattus norvegicus; assay: Antihypertensive activity in spontaneously hypertensive rat assessed as drop in mean systolic blood pressure at 30 mg/kg, po after 4 hrs by tail cuff method relative to vehicle-treated control; assay type: functional, Artery; in short: as §1
[7] = test system: Rattus norvegicus; assay: Antihypertensive activity in spontaneously hypertensive rat assessed as mean heart rate at 3 mg/kg, po after 4 hrs by tail cuff method relative to vehicle-treated control; assay type: functional; in short: as §2
[8] = test system: Rattus norvegicus; assay: Antihypertensive activity in spontaneously hypertensive rat assessed as mean heart rate at 10 mg/kg, po after 4 hrs by tail cuff method relative to vehicle-treated control; assay type: functional; in short: as §2
[9] = test system: Rattus norvegicus; assay: Antihypertensive activity in spontaneously hypertensive rat assessed as mean heart rate at 30 mg/kg, po after 24 hrs by tail cuff method relative to vehicle-treated control; assay type: functional; in short: as §2
[10] = test system: Rattus norvegicus; assay: Antihypertensive activity in spontaneously hypertensive rat assessed as mean heart rate at 3 mg/kg, po after 24 hrs by tail cuff method relative to vehicle-treated control; assay type: functional; in short: as §2
[11] = test system: Rattus norvegicus; assay: Antihypertensive activity in spontaneously hypertensive rat assessed as drop in mean systolic blood pressure at 100 mg/kg, po after 24 hrs by tail cuff method relative to vehicle-treated control; assay type: functional, Artery
[12] = test system: Rattus norvegicus; assay: Antihypertensive activity in spontaneously hypertensive rat assessed as drop in mean systolic blood pressure at 30 mg/kg, po followed by second dosing at 24 hrs measured after 48 hrs by tail cuff method relative to vehicle-treated control; assay type: functional, Artery; in short: as §1
[13] = test system: Rattus norvegicus; assay: Antihypertensive activity in spontaneously hypertensive rat assessed as mean heart rate at 10 mg/kg, po followed by second dosing at 24 hrs measured after 28 hrs by tail cuff method relative to vehicle-treated control; assay type: functional; in short: as §2
[14] = test system: Rattus norvegicus; assay: Antihypertensive activity in spontaneously hypertensive rat assessed as mean heart rate at 100 mg/kg, po followed by second dosing at 24 hrs measured after 48 hrs by tail cuff method relative to vehicle-treated control; assay type: functional; in short: as §2
[15] = test system: Rattus norvegicus; assay: Antihypertensive activity in spontaneously hypertensive rat assessed as drop in mean systolic blood pressure at 10 mg/kg, po after 4 hrs by tail cuff method relative to vehicle-treated control; assay type: functional, Artery; in short: as §1
[16] = test system: Rattus norvegicus; assay: Antihypertensive activity in spontaneously hypertensive rat assessed as mean heart rate at 100 mg/kg, po followed by second dosing at 24 hrs measured after 28 hrs by tail cuff method relative to vehicle-treated control; assay type: functional; in short: as §2
[17] = test system: Rattus norvegicus; assay: Antihypertensive activity in spontaneously hypertensive rat assessed as mean heart rate at 100 mg/kg, po after 4 hrs by tail cuff method relative to vehicle-treated control; assay type: functional; in short: as §2
[18] = test system: Rattus norvegicus; assay: Antihypertensive activity in spontaneously hypertensive rat assessed as drop in mean systolic blood pressure at 10 mg/kg, po after 24 hrs by tail cuff method relative to vehicle-treated control; assay type: functional, Artery; in short: as §1
[19] = test system: Rattus norvegicus; assay: Antihypertensive activity in spontaneously hypertensive rat assessed as mean heart rate at 10 mg/kg, po after 24 hrs by tail cuff method relative to vehicle-treated control; assay type: functional; in short: as §2
[20] = test system: Rattus norvegicus; assay: Antihypertensive activity in spontaneously hypertensive rat assessed as mean heart rate at 30 mg/kg, po followed by second dosing at 24 hrs measured after 28 hrs by tail cuff method relative to vehicle-treated control; assay type: functional; in short: as §2
[21] = test system: Rattus norvegicus; assay: Antihypertensive activity in spontaneously hypertensive rat assessed as mean heart rate at 3 mg/kg, po followed by second dosing at 24 hrs measured after 48 hrs by tail cuff method relative to vehicle-treated control; assay type: functional; in short: as §2
[22] = test system: Rattus norvegicus; assay: Antihypertensive activity in spontaneously hypertensive rat assessed as mean heart rate at 10 mg/kg, po followed by second dosing at 24 hrs measured after 48 hrs by tail cuff method relative to vehicle-treated control; assay type: functional; in short: as §2
[23] = test system: Rattus norvegicus; assay: Antihypertensive activity in spontaneously hypertensive rat assessed as drop in mean systolic blood pressure at 100 mg/kg, po followed by second dosing at 24 hrs measured after 48 hrs by tail cuff method relative to vehicle-treated control; assay type: functional, Artery
[24] = test system: Rattus norvegicus; assay: Antihypertensive activity in spontaneously hypertensive rat assessed as drop in mean systolic blood pressure at 30 mg/kg, po followed by second dosing at 24 hrs measured after 28 hrs by tail cuff method relative to vehicle-treated control; assay type: functional, Artery; in short: as §1
[25] = test system: Rattus norvegicus; assay: Antihypertensive activity in spontaneously hypertensive rat assessed as drop in mean systolic blood pressure at 100 mg/kg, po after 4 hrs by tail cuff method relative to vehicle-treated control; assay type: functional, Artery
[26] = test system: Rattus norvegicus; assay: Antihypertensive activity in spontaneously hypertensive rat assessed as drop in mean systolic blood pressure at 100 mg/kg, po followed by second dosing at 24 hrs measured after 28 hrs by tail cuff method relative to vehicle-treated control; assay type: functional, Artery
[27] = test system: Rattus norvegicus; assay: Antihypertensive activity in spontaneously hypertensive rat assessed as drop in mean systolic blood pressure at 10 mg/kg, po followed by second dosing at 24 hrs measured after 28 hrs by tail cuff method relative to vehicle-treated control; assay type: functional, Artery; in short: as §1
[28] = test system: Rattus norvegicus; assay: Antihypertensive activity in spontaneously hypertensive rat assessed as mean heart rate at 30 mg/kg, po after 4 hrs by tail cuff method relative to vehicle-treated control; assay type: functional; in short: as §2
[29] = Toxicity in ip dosed CF-1 mouse after 48 hrs; settings: in vivo
[30] = test system: Rattus norvegicus; assay: Antihypertensive activity in spontaneously hypertensive rat assessed as drop in mean systolic blood pressure at 50 mg/kg, po followed by second dosing at 24 hrs measured after 48 hrs by tail cuff method relative to vehicle-treated control; assay type: functional, Artery
In short: (§3)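 Spontaneously hypertensive rats aged 12–16 weeks with systolic BP of 170 mmHg or greater, in groups of five. Dosed po as a solution or suspension in 0.25% methylcellulose at 5 mL/kg, with a second dose right after the 24-h reading. Tail-cuff systolic BP (capacitance transducer) was read predose as control, then at 4, 24, 28 and 48 h. Mean drop from predose; Student's t test, p < 0.05.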

[31] = test system: Rattus norvegicus; assay: Antihypertensive activity in spontaneously hypertensive rat assessed as drop in mean systolic blood pressure at 50 mg/kg, po after 4 hrs by tail cuff method relative to vehicle-treated control; assay type: functional, Artery; in short: as §3
[32] = test system: Rattus norvegicus; assay: Antihypertensive activity in spontaneously hypertensive rat assessed as drop in mean systolic blood pressure at 50 mg/kg, po followed by second dosing at 24 hrs measured after 28 hrs by tail cuff method relative to vehicle-treated control; assay type: functional, Artery; in short: as §3
[33] = test system: Rattus norvegicus; assay: Antihypertensive activity in spontaneously hypertensive rat assessed as drop in mean systolic blood pressure at 50 mg/kg, po after 24 hrs by tail cuff method relative to vehicle-treated control; assay type: functional, Artery; in short: as §3

## O=C(NNc1nncc(-c2ccc(Cl)c(Cl)c2)n1)C(F)(F)F
[1]
  Activity: 15 mmHg
[2]
  Activity: 428 bpm
[3]
  Activity: 462 bpm
[4]
  Activity: 426 bpm
[5]
  Activity: 18 mmHg
[6]
  Activity: 18 mmHg
[7]
  Activity: 430 bpm
[8]
  Activity: 412 bpm
[9]
  Activity: 438 bpm
[10]
  Activity: 424 bpm
[11]
  Activity: 29 mmHg
[12]
  Activity: 16 mmHg
[13]
  Activity: 448 bpm
[14]
  Activity: 438 bpm
[15]
  Activity: 16 mmHg
[16]
  Activity: 438 bpm
[17]
  Activity: 472 bpm
[18]
  Activity: 12 mmHg
[19]
  Activity: 438 bpm
[20]
  Activity: 435 bpm
[21]
  Activity: 424 bpm
[22]
  Activity: 400 bpm
[23]
  Activity: 25 mmHg
[24]
  Activity: 18 mmHg
[25]
  Activity: 30 mmHg
[26]
  Activity: 35 mmHg
[27]
  Activity: 17 mmHg
[28]
  Activity: 444 bpm
[29]
  LD50 at 48 h: > 300 mg/kg

## NNc1nncc(-c2ccccc2)n1
[30]
  Activity: 60 mmHg
[31]
  Activity: 30 mmHg
[32]
  Activity: 58 mmHg
[33]
  Activity: 43 mmHg
[29]
  LD50 at 48 h: 56 mg/kg

## CC(=O)NNc1nncc(-c2cccc(Cl)c2)n1
[1]; Artery
  Activity: inactive
[2]
  Activity: 436 bpm
[3]
  Activity: 482 bpm
[4]
  Activity: 462 bpm
[5]
  Activity: 14 mmHg
[6]
  Activity: 16 mmHg
[7]
  Activity: 422 bpm
[8]
  Activity: 458 bpm
[9]
  Activity: 438 bpm
[10]
  Activity: 430 bpm
[11]
  Activity: 23 mmHg
[12]
  Activity: 19 mmHg
[13]
  Activity: 448 bpm
[14]
  Activity: 490 bpm
[15]; Artery
  Activity: inactive
[16]
  Activity: 482 bpm
[17]
  Activity: 478 bpm
[18]; Artery
  Activity: inactive
[19]
  Activity: 460 bpm
[20]
  Activity: 460 bpm
[21]
  Activity: 442 bpm
[22]
  Activity: 448 bpm
[23]
  Activity: 55 mmHg
[24]
  Activity: 19 mmHg
[25]
  Activity: 20 mmHg
[26]
  Activity: 50 mmHg
[27]; Artery
  Activity: inactive
[28]
  Activity: 400 bpm
[29]
  LD50 at 48 h: > 300 mg/kg

## Cl.O.O=C(NNc1nncc(-c2ccccc2)n1)C12CC3CC(CC(C3)C1)C2
[1]; Artery
  Activity: inactive
[2]
  Activity: 418 bpm
[3]
  Activity: 428 bpm
[4]
  Activity: 392 bpm
[5]
  Activity: 12 mmHg
[6]
  Activity: 20 mmHg
[7]
  Activity: 445 bpm
[8]
  Activity: 468 bpm
[9]
  Activity: 412 bpm
[10]
  Activity: 420 bpm
[11]
  Activity: 70 mmHg
[12]
  Activity: 11 mmHg
[13]
  Activity: 428 bpm
[14]
  Activity: 458 bpm
[15]; Artery
  Activity: inactive
[16]
  Activity: 442 bpm
[17]
  Activity: 446 bpm
[18]; Artery
  Activity: inactive
[19]
  Activity: 446 bpm
[20]
  Activity: 380 bpm
[21]
  Activity: 426 bpm
[22]
  Activity: 422 bpm
[23]
  Activity: 35 mmHg
[24]
  Activity: 18 mmHg
[25]
  Activity: 42 mmHg
[26]
  Activity: 46 mmHg
[27]; Artery
  Activity: inactive
[28]
  Activity: 410 bpm
[29]
  LD50 at 48 h: > 300 mg/kg

## NNc1nncc2ccccc12 [HYDRALAZINE]
[1]
  Activity: 10 mmHg
[2]
  Activity: 444 bpm
[4]
  Activity: 448 bpm
[5]
  Activity: 60 mmHg
[6]
  Activity: 88 mmHg
[7]
  Activity: 448 bpm
[8]
  Activity: 504 bpm
[9]
  Activity: 480 bpm
[10]
  Activity: 392 bpm
[12]
  Activity: 14 mmHg
[13]
  Activity: 428 bpm
[15]
  Activity: 60 mmHg
[18]
  Activity: 38 mmHg
[19]
  Activity: 468 bpm
[20]
  Activity: 496 bpm
[21]
  Activity: 432 bpm
[22]
  Activity: 448 bpm
[24]
  Activity: 47 mmHg
[27]
  Activity: 10 mmHg
[28]
  Activity: 492 bpm
[29]
  LD50 at 48 h: 100 mg/kg

## Br.NCC(=O)NNc1nncc(-c2ccccc2)n1.O
[30]
  Activity: 91 mmHg
[31]
  Activity: 41 mmHg
[32]
  Activity: 105 mmHg
[33]
  Activity: 35 mmHg
[29]
  LD50 at 48 h: 75 mg/kg
